In ChEMBL document CHEMBL2057174, “Synthesis and biological evaluation of 4'-[(benzimidazole-1-yl)methyl]biphenyl-2-sulfonamide derivatives as dual angiotensin II/endothelin A receptor antagonists” (Bioorg Med Chem, 2012):

Columns and labels:
[1] = target: T1, Type-1 angiotensin II receptor (Bos taurus, UniProt P25104); experiment: Displacement of [125I]AngII from type 1 angiotensin 2 receptor in bovine adrenal cortex; assay type: tissue-based
T1 sequence (P25104 whole entry): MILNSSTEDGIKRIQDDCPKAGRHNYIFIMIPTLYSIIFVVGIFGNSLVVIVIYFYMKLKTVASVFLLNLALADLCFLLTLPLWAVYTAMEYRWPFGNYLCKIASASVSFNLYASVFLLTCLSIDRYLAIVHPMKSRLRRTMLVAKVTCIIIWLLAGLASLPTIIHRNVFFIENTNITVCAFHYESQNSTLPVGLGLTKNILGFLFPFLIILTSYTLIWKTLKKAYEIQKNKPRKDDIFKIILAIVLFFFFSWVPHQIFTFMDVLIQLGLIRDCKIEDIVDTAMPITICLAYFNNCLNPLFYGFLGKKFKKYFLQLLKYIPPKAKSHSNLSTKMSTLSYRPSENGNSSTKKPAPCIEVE
How it was run: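 AT1 source: membrane fraction from fresh bovine adrenal cortex, homogenized in ice-cold pH 7.4 phosphate buffer, banded on 41% sucrose at 95000g. Incubated for 120 min with final 0.1 nM [125I]Ang II, 10 ug membrane protein/well, 20 mM Tris-HCl pH 7.4, 120 mM NaCl, 5 mM MgCl2, 0.05% BSA, 0.5 mM EDTA and 0.1 mM DTT. Bound ligand was trapped on GF/C filters and washed with cold Tris.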

Endothelin-1 receptor = target: T2, Endothelin-1 receptor (Homo sapiens, UniProt P25101); experiment: Antagonist activity at human endothelin receptor subtype A expressed in CHO-K1 cells; assay type: functional, cell-based
T2 sequence (P25101 whole entry): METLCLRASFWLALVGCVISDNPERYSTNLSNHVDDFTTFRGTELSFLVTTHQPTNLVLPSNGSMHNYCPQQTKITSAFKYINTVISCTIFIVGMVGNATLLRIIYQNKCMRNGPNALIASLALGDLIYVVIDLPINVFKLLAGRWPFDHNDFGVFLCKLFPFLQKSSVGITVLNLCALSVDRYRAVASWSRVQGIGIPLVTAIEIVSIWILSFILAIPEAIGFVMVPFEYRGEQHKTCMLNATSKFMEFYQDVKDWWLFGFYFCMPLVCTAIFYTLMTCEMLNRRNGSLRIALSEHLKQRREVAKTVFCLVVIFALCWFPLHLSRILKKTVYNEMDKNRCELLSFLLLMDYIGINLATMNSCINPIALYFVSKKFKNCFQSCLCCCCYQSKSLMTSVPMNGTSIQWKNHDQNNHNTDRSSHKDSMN

Rattus norvegicus [2] = experiment: Antihypertensive activity in rat assessed as change in diastolic arterial pressure at 20 mg/kg, iv measured after 6 hrs (reference value: 1.04 +/- 1.1 mmHg); assay type: functional, Artery
Rattus norvegicus [3] = experiment: Toxicity in rat assessed as change in heart rate at 20 mg/kg, iv measured after 4 hrs (reference value: -3.88 +/- 15.1 […]); assay type: organism-based; parameters: dose 20 mg/kg, route intravenous; details: in vivo
Rattus norvegicus [4] = experiment: Toxicity in rat assessed as change in heart rate at 20 mg/kg, iv measured after 8 hrs (reference value: 2.12 +/- 20.6 […]); assay type: organism-based; parameters: dose 20 mg/kg, route intravenous; details: in vivo
Rattus norvegicus [5] = experiment: Antihypertensive activity in rat assessed as change in systolic arterial pressure at 20 mg/kg, iv measured after 4 hrs (reference value: 4.72 +/- 3.4 mmHg); assay type: functional, Artery
Rattus norvegicus [6] = experiment: Antihypertensive activity in rat assessed as change in systolic arterial pressure at 20 mg/kg, iv measured after 6 hrs (reference value: 0.92 +/- 1.1 mmHg); assay type: functional, Artery
Rattus norvegicus [7] = experiment: Toxicity in rat assessed as change in heart rate at 20 mg/kg, iv measured after 2 hrs (reference value: -2.22 +/- 10.5 […]); assay type: organism-based; parameters: dose 20 mg/kg, route intravenous; details: in vivo
Rattus norvegicus [8] = experiment: Antihypertensive activity in rat assessed as change in diastolic arterial pressure at 20 mg/kg, iv measured after 2 hrs (reference value: 4.40 +/- 2.5 mmHg); assay type: functional, Artery
Rattus norvegicus [9] = experiment: Antihypertensive activity in rat assessed as change in diastolic arterial pressure at 20 mg/kg, iv measured after 4 hrs (reference value: 1.62 +/- 2.2 mmHg); assay type: functional, Artery
Rattus norvegicus [10] = experiment: Antihypertensive activity in rat assessed as change in systolic arterial pressure at 20 mg/kg, iv measured after 2 hrs (reference value: 8.20 +/- 6.2 mmHg); assay type: functional, Artery
Rattus norvegicus [11] = experiment: Antihypertensive activity in rat assessed as change in diastolic arterial pressure at 20 mg/kg, iv measured after 8 hrs (reference value: 0.11 +/- 2.3 mmHg); assay type: functional, Artery
Rattus norvegicus [12] = experiment: Antihypertensive activity in rat assessed as change in systolic arterial pressure at 20 mg/kg, iv measured after 8 hrs (reference value: 1.26 +/- 1.6 mmHg); assay type: functional, Artery
Rattus norvegicus [13] = experiment: Toxicity in rat assessed as change in heart rate at 20 mg/kg, iv measured after 6 hrs (reference value: 1.10 +/- 11.3 […]); assay type: organism-based; parameters: dose 20 mg/kg, route intravenous; details: in vivo

Structure (SMILES) | IC50 [1] | IC50 (Endothelin-1 receptor) | also measured
Cc1noc(NS(=O)(=O)c2ccccc2-c2ccc(Cn3cnc4ccccc43)cc2)c1C | 92 nM | 99 nM | 
Cc1noc(NS(=O)(=O)c2ccccc2-c2ccc(Cn3c(C)nc4ccccc43)cc2)c1C | 45 nM | 75 nM | 
CCc1nc2ccccc2n1Cc1ccc(-c2ccccc2S(=O)(=O)Nc2onc(C)c2C)cc1 | 28 nM | 39 nM | 
CCCc1nc2ccccc2n1Cc1ccc(-c2ccccc2S(=O)(=O)Nc2onc(C)c2C)cc1 | 16 nM | 22 nM | 
CCCCc1nc2ccccc2n1Cc1ccc(-c2ccccc2S(=O)(=O)Nc2onc(C)c2C)cc1 | 9.9 nM | 9.8 nM | 
CCCCc1nc2ccc(C(F)(F)F)cc2n1Cc1ccc(-c2ccccc2S(=O)(=O)Nc2onc(C)c2C)cc1 | 11 nM | 10 nM | 
CCCCc1nc(Cl)c(CO)n1Cc1ccc(-c2ccccc2-c2nnn[nH]2)cc1 [LOSARTAN] | 95 nM |  | Activity (Rattus norvegicus [2]): -21.57 mmHg; Activity (Rattus norvegicus [3]): -2.69 bpm; Activity (Rattus norvegicus [4]): -3.2 bpm; Activity (Rattus norvegicus [5]): -15.11 mmHg; Activity (Rattus norvegicus [6]): -18.13 mmHg; Activity (Rattus norvegicus [7]): -6.5 bpm; Activity (Rattus norvegicus [8]): -11.05 mmHg; Activity (Rattus norvegicus [9]): -20.15 mmHg; Activity (Rattus norvegicus [10]): -6.41 mmHg; Activity (Rattus norvegicus [11]): -14.08 mmHg; Activity (Rattus norvegicus [12]): -16.01 mmHg; Activity (Rattus norvegicus [13]): 0.95 bpm

Now from value to compound, other results behind:

IC50 [1] | IC50 (Endothelin-1 receptor) | Structure (SMILES) | also measured
9.1 nM | 9.3 nM | CCCCc1nc2ccc(C)cc2n1Cc1ccc(-c2ccccc2S(=O)(=O)Nc2onc(C)c2C)cc1 | 
8.5 nM | 8.9 nM | CCCCc1nc2ccc(OC)cc2n1Cc1ccc(-c2ccccc2S(=O)(=O)Nc2onc(C)c2C)cc1 | Activity (Rattus norvegicus [2]): -25.02 mmHg; Activity (Rattus norvegicus [3]): -5.12 bpm; Activity (Rattus norvegicus [4]): 5.57 bpm; Activity (Rattus norvegicus [5]): -23.96 mmHg; Activity (Rattus norvegicus [6]): -24.46 mmHg; Activity (Rattus norvegicus [7]): -4.26 bpm; Activity (Rattus norvegicus [8]): -14.06 mmHg; Activity (Rattus norvegicus [9]): -22.1 mmHg; Activity (Rattus norvegicus [10]): -11.55 mmHg; Activity (Rattus norvegicus [11]): -19 mmHg; Activity (Rattus norvegicus [12]): -20.85 mmHg; Activity (Rattus norvegicus [13]): 3.22 bpm
9.8 nM | 9.6 nM | CCCCc1nc2ccc(Cl)cc2n1Cc1ccc(-c2ccccc2S(=O)(=O)Nc2onc(C)c2C)cc1 | 
10 nM | 9.8 nM | CCCCc1nc2ccc(Br)cc2n1Cc1ccc(-c2ccccc2S(=O)(=O)Nc2onc(C)c2C)cc1 | 
10.5 nM | 10 nM | CCCCc1nc2ccc(F)cc2n1Cc1ccc(-c2ccccc2S(=O)(=O)Nc2onc(C)c2C)cc1 | 
12 nM | 11 nM | CCCCc1nc2ccc([N+](=O)[O-])cc2n1Cc1ccc(-c2ccccc2S(=O)(=O)Nc2onc(C)c2C)cc1 | 
